Test results published in ChEMBL document CHEMBL2021777 (J Med Chem, 2012).
Active and inactive are the calls of the source.

Experiments:
[1] = biological target: Neuronal acetylcholine receptor; alpha2/beta2 (Rattus norvegicus, UniProt P12389+P12390); experiment: Displacement of [3H] epibatidine from rat alpha2beta2 nAChR by beta scintillation counting; type: protein-complex assay
[2] = biological target: Neuronal acetylcholine receptor; alpha4/beta4 (Rattus norvegicus, UniProt P09483+P12392); experiment: Displacement of [3H] epibatidine from rat alpha4beta4 nAChR by beta scintillation counting; type: protein-complex assay
[3] = biological target: T1, Acetylcholine receptor; alpha1/beta1/delta/gamma (Homo sapiens) (UniProt P02708+P07510+P11230+Q07001); experiment: Antagonist activity at human alpha1beta1gammadelta nAChR expressed in TE671/RD cells at 10 uM by 86Rb+ flux assay; type: functional, cell-based
Procedure, shortened: (§1)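 Human clonal TE671/RD cells endogenously express muscle-type α1*-nAChRs (α1, β1, γ, δ). Cells were kept at low passage (1−26 from frozen stocks). Function was read as 86Rb+ efflux, with agonist and antagonist modes tested up to 10 μM.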

[4] = biological target: Neuronal acetylcholine receptor; alpha2/beta4 (Rattus norvegicus, UniProt P12389+P12392); experiment: Displacement of [3H] epibatidine from rat alpha2beta4 nAChR by beta scintillation counting; type: protein-complex assay
[5] = biological target: T2, Neuronal acetylcholine receptor; alpha4/beta2 (Homo sapiens, UniProt P17787+P43681); experiment: Agonist activity at human high sensitive and low sensitive alpha4beta2 nAChR expressed in SH-EP1 cells assessed as 86Rb+ ion efflux by flip-plate technique relative to sazetidine-A; type: functional, cell-based
Procedure, shortened: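 SH-EP1-hα4β2 cells (stably transfected human α4 and β2, low passage 1−26) express mixed high- and low-sensitivity α4β2-nAChRs. Efficacy was measured by 86Rb+ flux on this mixed population. High-sensitivity efficacy was extrapolated by defining a reference agonist as 100% full agonist at the HS receptor.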

[6] = biological target: T2, Neuronal acetylcholine receptor; alpha4/beta2; experiment: Antagonist activity at human high sensitive and low sensitive alpha4beta2 nAChR expressed in SH-EP1 cells assessed as inhibition of carbamylcholine induced 86Rb+ ion efflux preincubated for 10 mins prior to carbamylcholine-induction measured after 5 mins by flip-plate technique relative to control; type: functional, cell-based
Procedure, shortened: (§2)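 SH-EP1 human epithelial cells stably transfected with separate human α4 and β2 subunit cDNAs express a mixed population of high-sensitivity (2:3 α4:β2) and low-sensitivity (3:2) α4β2-nAChRs. Cells were kept at low passage (1−26 from frozen stocks). Function was read as 86Rb+ ion flux.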

[7] = biological target: T1, Acetylcholine receptor; alpha1/beta1/delta/gamma (Homo sapiens); experiment: Agonist activity at human alpha1beta1gammadelta nAChR expressed in TE671/RD cells at 10 uM by 86Rb+ flux assay; type: functional, cell-based; procedure, shortened: as §1
[8] = biological target: T3, Neuronal acetylcholine receptor; alpha3/beta4 (Rattus norvegicus, UniProt P04757+P12392); experiment: Displacement of [3H] epibatidine from rat alpha3beta4 nAChR by beta scintillation counting; type: protein-complex assay
[9] = biological target: T4, Neuronal acetylcholine receptors; alpha-3/beta-4, alpha-5, beta-2 (Homo sapiens) (UniProt P17787+P30926+P32297+P30532); experiment: Antagonist activity at alpha3beta4alpha5beta2 in human SH-SY5Y cells at 10 uM by 86Rb+ flux assay; type: functional, cell-based
Procedure, shortened: (§3)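 Human neuroblastoma SH-SY5Y cells endogenously express α3β4* nAChRs (α3, β4, probably α5, sometimes β2); their α7 receptors give no signal under these conditions. Cells were kept at low passage (1−26 from frozen stocks). Function was read as 86Rb+ efflux, with agonist and antagonist modes tested up to 10 μM.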

Rattus norvegicus = species: Rattus norvegicus; experiment: Selectivity ratio of Ki for rat alpha3beta4 to Ki for rat alpha4beta2
Procedure, shortened: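 Ki values from [3H]epibatidine competition binding at heterologously expressed rat nAChR subtypes, using the PDSP protocol; selectivity taken as the α3β4/α4β2 Ki ratio.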

[10] = biological target: T5, Neuronal acetylcholine receptor; alpha4/beta2 (Rattus norvegicus, UniProt P09483+P12390); experiment: Displacement of [3H] epibatidine from rat alpha4beta2 nAChR by beta scintillation counting; type: protein-complex assay
[11] = biological target: T2, Neuronal acetylcholine receptor; alpha4/beta2; experiment: Agonist activity at human alpha4beta2 nAChR expressed in SH-EP1 cells assessed as 86Rb+ ion efflux after 9.5 mins by flip-plate technique; type: functional, cell-based; procedure, shortened: as §2
[12] = biological target: Neuronal acetylcholine receptor; alpha3/beta2 (Rattus norvegicus, UniProt P04757+P12390); experiment: Displacement of [3H] epibatidine from rat alpha3beta2 nAChR by beta scintillation counting; type: protein-complex assay
[13] = biological target: T5, Neuronal acetylcholine receptor; alpha4/beta2; experiment: Displacement of [3H] epibatidine from rat alpha4beta2* nAChR in rat forebrain by beta scintillation counting
[14] = biological target: Neuronal acetylcholine receptor subunit alpha-7 (Homo sapiens) (UniProt P36544); experiment: Displacement of [3H]epibatidine from human alpha7 nAChR expressed in SH-EP1 cells at 10 uM by beta scintillation counting; type: cell-based
Procedure, shortened: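 Membranes from SH-EP1 cells heterologously expressing human α7 nAChRs; test ligand at 10 μM competing with 10 nM [3H]epibatidine; protocol similar to the PDSP one.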

[15] = biological target: T4, Neuronal acetylcholine receptors; alpha-3/beta-4, alpha-5, beta-2 (Homo sapiens); experiment: Agonist activity at alpha3beta4alpha5beta2 in human SH-SY5Y cells at 10 uM by 86Rb+ flux assay; type: functional, cell-based; procedure, shortened: as §3
[16] = biological target: T2, Neuronal acetylcholine receptor; alpha4/beta2; experiment: Antagonist activity at human alpha4beta2 nAChR expressed in SH-EP1 cells assessed as inhibition of carbamylcholine induced 86Rb+ ion efflux preincubated for 10 mins prior to carbamylcholine-induction measured after 5 mins by flip-plate technique; type: functional, cell-based; procedure, shortened: as §2
[17] = biological target: T2, Neuronal acetylcholine receptor; alpha4/beta2; experiment: Partial agonist activity at human high sensitive alpha4beta2 nAChR expressed in SH-EP1 cells assessed as 86Rb+ ion efflux by flip-plate technique relative to sazetidine-A; type: functional, cell-based
Procedure, shortened: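 86Rb+ ion flux in SH-EP1 cells stably transfected with separate human α4 and β2 subunit cDNAs, expressing a mixture of high- and low-sensitivity α4β2 nAChRs. Cells kept at low passage (1−26). Efficacy at the HS form extrapolated relative to a reference agonist defined as a 100% full agonist.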

[18] = biological target: T5, Neuronal acetylcholine receptor; alpha4/beta2; experiment: Displacement of [3H] epibatidine from rat alpha4beta2* nAChR in rat forebrain by liquid scintillation counting
[19] = biological target: T3, Neuronal acetylcholine receptor; alpha3/beta4; experiment: Displacement of [3H] epibatidine from rat alpha3beta4 nAChR expressed in HEK293 cells by liquid scintillation counting; type: cell-based
[20] = Drug uptake in BALB/cJ mouse brain at 1 mg/kg after 15 mins; type: ADME, organism-based; design: dose 1 mg/kg; conditions: read-out: Drug uptake
[21] = biological target: T5, Neuronal acetylcholine receptor; alpha4/beta2; experiment: Displacement of [3H] epibatidine from rat alpha4beta2 nAChR expressed in HEK293 cells by liquid scintillation counting; type: cell-based
[22] = Drug uptake in BALB/cJ mouse brain at 3 mg/kg after 15 mins; type: ADME, organism-based; design: dose 3 mg/kg; conditions: read-out: Drug uptake

Neuronal acetylcholine receptor; alpha2/beta4, sequence (P12389 whole entry): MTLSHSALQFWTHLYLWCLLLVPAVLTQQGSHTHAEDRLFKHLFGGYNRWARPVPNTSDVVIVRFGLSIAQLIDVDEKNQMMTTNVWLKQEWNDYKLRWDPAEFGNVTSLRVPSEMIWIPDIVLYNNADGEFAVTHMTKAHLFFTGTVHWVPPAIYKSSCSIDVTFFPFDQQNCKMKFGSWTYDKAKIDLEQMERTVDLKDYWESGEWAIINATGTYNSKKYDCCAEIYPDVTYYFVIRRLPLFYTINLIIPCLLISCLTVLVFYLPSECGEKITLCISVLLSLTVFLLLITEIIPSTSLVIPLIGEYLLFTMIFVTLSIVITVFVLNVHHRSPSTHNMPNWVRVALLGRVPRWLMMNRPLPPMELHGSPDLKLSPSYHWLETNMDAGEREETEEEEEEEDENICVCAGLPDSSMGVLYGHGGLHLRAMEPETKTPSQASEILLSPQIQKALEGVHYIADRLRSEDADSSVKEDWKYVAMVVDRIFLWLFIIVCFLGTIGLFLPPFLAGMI
Neuronal acetylcholine receptor; alpha2/beta4, sequence (P12392 whole entry): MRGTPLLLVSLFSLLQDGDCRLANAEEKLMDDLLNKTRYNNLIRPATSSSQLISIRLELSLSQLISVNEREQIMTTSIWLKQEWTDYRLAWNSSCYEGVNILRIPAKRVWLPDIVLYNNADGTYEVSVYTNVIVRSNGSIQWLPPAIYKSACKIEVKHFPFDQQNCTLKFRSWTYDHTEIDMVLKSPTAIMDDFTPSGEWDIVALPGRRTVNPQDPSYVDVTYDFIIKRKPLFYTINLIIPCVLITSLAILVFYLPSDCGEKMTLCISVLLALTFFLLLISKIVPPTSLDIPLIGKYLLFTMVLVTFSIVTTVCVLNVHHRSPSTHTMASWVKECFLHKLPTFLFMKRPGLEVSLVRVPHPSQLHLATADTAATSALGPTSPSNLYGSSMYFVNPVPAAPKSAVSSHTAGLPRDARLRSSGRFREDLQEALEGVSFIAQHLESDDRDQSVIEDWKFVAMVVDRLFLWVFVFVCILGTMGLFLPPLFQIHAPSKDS
Neuronal acetylcholine receptor; alpha2/beta2, sequence (P12389 whole entry): as the sequence (P12389 whole entry) above
Neuronal acetylcholine receptor; alpha2/beta2, sequence (P12390 whole entry): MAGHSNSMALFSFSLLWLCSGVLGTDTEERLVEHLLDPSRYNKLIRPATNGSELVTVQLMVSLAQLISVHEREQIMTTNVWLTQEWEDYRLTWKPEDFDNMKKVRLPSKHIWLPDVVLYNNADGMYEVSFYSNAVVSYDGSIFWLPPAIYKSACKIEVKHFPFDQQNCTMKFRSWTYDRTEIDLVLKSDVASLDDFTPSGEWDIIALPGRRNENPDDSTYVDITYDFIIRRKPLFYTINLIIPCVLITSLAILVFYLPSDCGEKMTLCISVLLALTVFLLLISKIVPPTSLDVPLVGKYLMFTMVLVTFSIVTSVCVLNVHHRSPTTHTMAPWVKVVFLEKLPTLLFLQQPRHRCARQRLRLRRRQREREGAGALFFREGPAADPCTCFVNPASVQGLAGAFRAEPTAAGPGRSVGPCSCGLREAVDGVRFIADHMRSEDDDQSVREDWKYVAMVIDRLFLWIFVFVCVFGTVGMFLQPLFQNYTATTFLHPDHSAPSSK
T5 sequence (P09483 whole entry): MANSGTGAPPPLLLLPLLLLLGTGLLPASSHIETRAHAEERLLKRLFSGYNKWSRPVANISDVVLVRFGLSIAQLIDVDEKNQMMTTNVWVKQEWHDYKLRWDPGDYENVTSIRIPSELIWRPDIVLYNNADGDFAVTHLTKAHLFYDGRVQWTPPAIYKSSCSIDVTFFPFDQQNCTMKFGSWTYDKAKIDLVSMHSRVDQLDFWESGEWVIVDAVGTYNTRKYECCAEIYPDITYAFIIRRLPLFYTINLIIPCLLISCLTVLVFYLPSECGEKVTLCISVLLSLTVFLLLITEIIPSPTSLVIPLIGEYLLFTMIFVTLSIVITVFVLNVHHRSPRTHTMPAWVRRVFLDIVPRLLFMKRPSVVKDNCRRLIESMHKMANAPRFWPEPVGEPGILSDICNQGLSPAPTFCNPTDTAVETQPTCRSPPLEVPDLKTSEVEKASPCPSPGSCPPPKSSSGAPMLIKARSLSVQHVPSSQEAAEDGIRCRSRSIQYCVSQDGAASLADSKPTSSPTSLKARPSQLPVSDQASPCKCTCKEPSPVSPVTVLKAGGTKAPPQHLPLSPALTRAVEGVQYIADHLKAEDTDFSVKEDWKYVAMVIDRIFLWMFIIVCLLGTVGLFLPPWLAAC
T5 sequence (P12390 whole entry): as the sequence (P12390 whole entry) above
Neuronal acetylcholine receptor; alpha4/beta4, sequence (P09483 whole entry): as the sequence (P09483 whole entry) above
Neuronal acetylcholine receptor; alpha4/beta4, sequence (P12392 whole entry): as the sequence (P12392 whole entry) above
T3 sequence (P04757 whole entry): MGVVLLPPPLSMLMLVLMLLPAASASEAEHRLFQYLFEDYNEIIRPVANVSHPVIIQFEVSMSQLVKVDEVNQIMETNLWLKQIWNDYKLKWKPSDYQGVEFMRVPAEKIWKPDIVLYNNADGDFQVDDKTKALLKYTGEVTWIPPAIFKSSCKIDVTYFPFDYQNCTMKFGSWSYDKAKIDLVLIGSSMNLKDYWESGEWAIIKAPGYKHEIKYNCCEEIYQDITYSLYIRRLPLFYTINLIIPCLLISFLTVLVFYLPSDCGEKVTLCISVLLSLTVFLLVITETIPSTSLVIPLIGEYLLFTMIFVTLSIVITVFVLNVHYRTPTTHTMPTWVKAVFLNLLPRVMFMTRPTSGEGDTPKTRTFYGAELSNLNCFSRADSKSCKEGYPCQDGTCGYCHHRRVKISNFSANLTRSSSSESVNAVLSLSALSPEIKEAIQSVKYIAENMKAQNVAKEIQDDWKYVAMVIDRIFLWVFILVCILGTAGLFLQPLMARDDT
T3 sequence (P12392 whole entry): as the sequence (P12392 whole entry) above
Neuronal acetylcholine receptor; alpha3/beta2, sequence (P04757 whole entry): as the sequence (P04757 whole entry) above
Neuronal acetylcholine receptor; alpha3/beta2, sequence (P12390 whole entry): as the sequence (P12390 whole entry) above
T2 sequence (P17787 whole entry): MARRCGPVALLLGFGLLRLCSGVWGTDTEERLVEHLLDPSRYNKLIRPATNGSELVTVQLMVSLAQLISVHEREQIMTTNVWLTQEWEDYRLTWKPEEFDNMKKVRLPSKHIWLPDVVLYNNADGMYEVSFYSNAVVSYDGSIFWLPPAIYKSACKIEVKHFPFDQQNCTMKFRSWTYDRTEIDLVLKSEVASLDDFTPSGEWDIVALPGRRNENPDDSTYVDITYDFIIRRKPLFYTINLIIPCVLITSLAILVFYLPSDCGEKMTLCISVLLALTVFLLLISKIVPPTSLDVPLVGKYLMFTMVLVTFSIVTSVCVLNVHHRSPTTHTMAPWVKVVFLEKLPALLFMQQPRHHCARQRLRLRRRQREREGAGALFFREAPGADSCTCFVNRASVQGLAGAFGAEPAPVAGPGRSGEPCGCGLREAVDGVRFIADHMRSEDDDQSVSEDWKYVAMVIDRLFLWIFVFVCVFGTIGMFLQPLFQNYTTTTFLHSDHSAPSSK
T2 sequence (P43681 whole entry): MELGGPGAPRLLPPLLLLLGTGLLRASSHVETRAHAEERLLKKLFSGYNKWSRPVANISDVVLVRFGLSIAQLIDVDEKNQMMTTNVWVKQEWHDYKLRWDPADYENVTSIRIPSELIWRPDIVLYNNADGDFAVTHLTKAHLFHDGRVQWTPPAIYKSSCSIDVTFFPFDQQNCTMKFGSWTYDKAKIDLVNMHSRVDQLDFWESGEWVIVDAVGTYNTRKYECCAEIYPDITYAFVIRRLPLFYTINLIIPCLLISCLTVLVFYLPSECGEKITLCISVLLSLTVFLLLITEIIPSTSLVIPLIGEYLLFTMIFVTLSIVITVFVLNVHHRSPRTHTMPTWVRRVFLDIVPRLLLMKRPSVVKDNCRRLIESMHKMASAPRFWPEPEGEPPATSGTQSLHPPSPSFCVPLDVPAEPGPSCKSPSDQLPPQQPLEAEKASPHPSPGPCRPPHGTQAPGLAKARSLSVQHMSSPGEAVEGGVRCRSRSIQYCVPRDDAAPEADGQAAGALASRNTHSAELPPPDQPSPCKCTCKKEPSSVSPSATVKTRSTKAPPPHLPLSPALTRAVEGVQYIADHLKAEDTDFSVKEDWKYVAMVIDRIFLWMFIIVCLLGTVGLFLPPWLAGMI
Neuronal acetylcholine receptor subunit alpha-7 (Homo sapiens), sequence (P36544 whole entry): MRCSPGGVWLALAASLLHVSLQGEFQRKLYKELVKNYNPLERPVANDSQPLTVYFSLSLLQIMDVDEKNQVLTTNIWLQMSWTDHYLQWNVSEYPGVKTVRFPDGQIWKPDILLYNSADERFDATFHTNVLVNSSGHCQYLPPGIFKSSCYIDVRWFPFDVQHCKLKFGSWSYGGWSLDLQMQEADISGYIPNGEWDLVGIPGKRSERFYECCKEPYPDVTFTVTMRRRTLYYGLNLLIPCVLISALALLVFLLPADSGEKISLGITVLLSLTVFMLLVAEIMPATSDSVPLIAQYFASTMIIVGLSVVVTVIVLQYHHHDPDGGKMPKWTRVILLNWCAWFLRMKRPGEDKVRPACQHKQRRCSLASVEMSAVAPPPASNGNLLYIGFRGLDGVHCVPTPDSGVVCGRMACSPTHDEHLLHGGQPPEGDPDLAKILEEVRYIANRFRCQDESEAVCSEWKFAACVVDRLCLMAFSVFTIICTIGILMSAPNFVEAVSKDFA

| SMILES | Ki [1] | Ki [2] | Activity [3] | Ki [4] | Efficacy [5] | Efficacy [6] | Activity [7] | Ki [8] | Activity [9] | Ratio Ki (Rattus norvegicus) | Ki [10] | EC50 [11] | Ki [12] | Ki [13] | Activity [15] | IC50 [16] | Efficacy [17] | also measured |
| --- | --- | --- | --- | --- | --- | --- | --- | --- | --- | --- | --- | --- | --- | --- | --- | --- | --- | --- |
| O=C(OCC[C@H]1C[C@@H]1c1cncc(OC[C@@H]2CCN2)c1)N1CCCC1 | 1.5 nM | 162 nM | inactive | 2330 nM | 23% | 84% | inactive | > 10000 nM | inactive | > 100000 | 0.8 nM | 44.4 nM | 21.5 nM | 4 nM | inactive | 48.5 nM | 69% | %max [14]: 30% |
| OCCCCC#Cc1cncc(OC[C@@H]2CCN2)c1 |  |  | inactive |  | 55% | 63% | inactive |  | inactive | 24000 |  | 5.8 nM |  |  | inactive | 4.8 nM | 100% | Ki [18]: 0.9 nM; Ki [19]: 1000 nM; concentration at 0.25 h [20]: 3 ng/g; Ki [21]: 0.4 nM; concentration at 0.25 h [22]: 10 ng/g |
| OCC[C@@H]1C[C@H]1c1cncc(OC[C@@H]2CCN2)c1 | 0.5 nM | 29 nM | inactive | 65 nM | 10% | 69% | inactive | 1040 nM | inactive | 1500 | 0.7 nM | 34.6 nM | 17 nM | 3.7 nM | inactive | 50.9 nM | 65% |  |
| CN1CCC[C@H]1c1cccnc1 |  |  | inactive |  |  |  | inactive |  | inactive |  |  |  |  |  | inactive |  |  |  |
| COCC[C@@H]1C[C@H]1c1cncc(OC[C@@H]2CCN2)c1 | 0.5 nM | 96.5 nM | inactive | 405 nM | 8% | 75% | inactive | > 10000 nM | inactive | > 16700 | 0.6 nM | 43.1 nM | 20 nM | 6.2 nM | inactive | 50.4 nM | 62% |  |
| O=C(NC1CC1)OCC[C@H]1C[C@@H]1c1cncc(OC[C@@H]2CCN2)c1 | 0.9 nM | 234 nM | inactive | 720 nM | 27% | 82% | inactive | > 10000 nM | inactive | > 100000 | 0.7 nM | 23.3 nM | 16 nM | 2.4 nM | inactive | 19.6 nM | 80% |  |
| O=C(Nc1ccccc1)OCC[C@H]1C[C@@H]1c1cncc(OC[C@@H]2CCN2)c1 | 1.2 nM | 551 nM | inactive | 241 nM | 24% | 87% | inactive | 8850 nM | inactive | 14800 | 0.6 nM | 48.9 nM | 24.4 nM | 5.9 nM | inactive | 50.2 nM | 78% |  |
| CN(C)C(=O)OCC[C@H]1C[C@@H]1c1cncc(OC[C@@H]2CCN2)c1 | 0.3 nM | 281 nM | inactive | 261 nM | 15% | 85% | inactive | > 10000 nM | inactive | > 100000 | 0.4 nM | 18.2 nM | 15 nM | 2.1 nM | inactive | 19.1 nM | 71% |  |
